This note sets out measurements from ChEMBL document CHEMBL3875171, “[1,2]Oxazolo[5,4-e]isoindoles as promising tubulin polymerization inhibitors” (Eur J Med Chem, 2016).

Series [1] in a line: Oral bioavailability in mouse. Type of series: ADME, organism-based. Particulars: in vivo.
A short description of series [2]: Toxicity in mouse implanted with mouse M5076 cells. Type of series: organism-based.
Series [3] in a line: Antitumor activity against mouse M5076 cells implanted in mouse assessed as delay in time to develop 1 g tumor volume at 100 mg/kg/day. Type of series: functional.
Series [4] in a line: Oral bioavailability in rat. Type of series: ADME, organism-based. Particulars: in vivo.
Series [5] in a line: Displacement of [3H]colchicine from tubulin (unknown origin). More on the design: species or system Homo sapiens. Background: Displacement assays read how much labelled ligand stays bound in the presence of the test substance.
The nature of series [6]: Oral bioavailability in dog. Type of series: ADME, organism-based, Canis lupus familiaris. Conditions: in vivo.
A short description of series [7]: Antitumor activity against mouse M5076 cells implanted in mouse assessed as increase in mouse life span at 100 mg/kg/day relative to control. Type of series: functional.
A short description of series [8]: Oral bioavailability in monkey. Type of series: ADME, organism-based, Macaca mulatta. Particulars: rhesus monkey, in vivo.
Series [9] is described as follows: Cytotoxicity against human MCF7 cells assessed as growth inhibition after 72 hrs by MTS assay. Type of series: functional, cell-based. Conditions: MCF7, 72 h. In outline:
(§1)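 Log-phase cells seeded at 4500 cells/50 µL and grown 24 h, then exposed 72 h to 0.01-100 µM compound; vehicle controls 0.01% DMSO. MTS read-out at 490 nm, expressed as % of DMSO-treated cells. Eight replicates per condition, at least three independent repeats; IC50 read graphically from dose-response curves.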
(In general: Tetrazolium dyes change colour on reduction, which living cells bring about.)

Series [10] is described as follows: Antitumor activity against human STO cells xenografted in nude mouse assessed as tumor growth inhibition at 5 mg/kg, ip administered once per seven days for 4 weeks starting from day 10 post cell inoculum. Type of series: functional. Particulars: read-out: TGI. In a few lines:
(§2)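 Female nude mice, 6-8 weeks old; 10^7 exponentially growing STO cells injected s.c. into right flank; eight mice per group. Compound in 10% DMSO/90% saline, 5 mg/kg i.p. q7dx4 from day 10 after inoculum. Tumor diameters measured weekly by caliper, TV = d2×D/2; TVI% = 100 − (mean TV treated/mean TV control × 100). Toxicity scored as body weight loss and lethality.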
(In general: In xenograft studies the graft and the host belong to different species.)

The test system of series [11] is STO. Put plainly: Cell cycle arrest in human STO cells assessed as reduction G1 phase at antiproliferative IC50 after 48 to 72 hrs by propidium iodide staining based flow cytometry. Type of series: functional. In a few lines: (§3)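 STO or MP8 cells exposed 48 and 72 h to compound at IC50 or IC80 (72-h MTS values), controls 1% DMSO. Adherent plus floating cells fixed in 70% ethanol, stained 30 min at 4°C with propidium iodide 50 µg/mL, RNase, 0.05% NP-40 in PBS. ≥30000 events per flow cytometry sample; Modfit model for G1/S/G2/M percentages; mean of three independent experiments.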

Series [12] in a line: Cytotoxicity against human MP8 cells assessed as growth inhibition after 72 hrs by MTS assay. Particulars: MP8, 72 h. Type of series: functional, cell-based. In a few lines:
as §1

Series [13] in a line: Cytotoxicity against human MCF10A cells assessed as growth inhibition after 72 hrs by MTS assay. Type of series: toxicity, cell-based, MCF-10A. In a few lines:
as §1

Another series relates to Mus musculus. Put plainly: Toxicity in nude mouse xenografted with human STO cells assessed as body weight loss at 5 mg/kg, ip administered once per seven days for 4 weeks starting from day 10 post cell inoculum. Type of series: organism-based. Conditions: in vivo, 672 h. In outline:
as §2

The nature of series [14]: Cytotoxicity against human WI38 cells assessed as growth inhibition after 72 hrs by MTS assay. Type of series: toxicity, cell-based, WI-38. In a few lines: as §1
Series [15] is described as follows: Cell cycle arrest in human MP8 cells assessed as mitotic cells at antiproliferative IC50 after 72 hrs by fluorescence microscopic analysis relative to control. Type of series: functional.
Series [16] in a line: Cytotoxicity against human STO cells assessed as growth inhibition after 72 hrs by MTS assay. Type of series: functional, cell-based. In outline:
as §1

Series [17] can be described thus: Cytotoxicity against human JR8 cells assessed as growth inhibition after 72 hrs by MTS assay. Type of series: functional, cell-based. Particulars: JR8, 72 h. In a few lines:
as §1

A short description of series [18]: Cell cycle arrest in human STO cells assessed as mitotic cells at antiproliferative IC50 after 72 hrs by fluorescence microscopic analysis relative to control. Type of series: functional.
The nature of series [19]: Cytotoxicity against human DU145 cells assessed as growth inhibition after 72 hrs by MTS assay. Type of series: functional, cell-based. Particulars: DU-145, 72 h. In a few lines: as §1
The nature of series [20]: Cytotoxicity against human PC3 cells assessed as growth inhibition after 72 hrs by MTS assay. Conditions: PC-3, 72 h. Type of series: functional, cell-based. In outline:
as §1

Series [21] can be described thus: Cytotoxicity against human MDA-MB-231 cells assessed as growth inhibition after 72 hrs by MTS assay. Type of series: functional, cell-based. Particulars: MDA-MB-231, 72 h. In outline: as §1
Series [22] has as its system MP8. Put plainly: Cell cycle arrest in human MP8 cells assessed as reduction G1 phase at antiproliferative IC80 after 48 to 72 hrs by propidium iodide staining based flow cytometry. Type of series: functional. In a few lines:
as §3

Series [23] can be described thus: Cytotoxicity against human M14 cells assessed as growth inhibition after 72 hrs by MTS assay. Particulars: M14, 72 h. Type of series: functional, cell-based. In a few lines:
as §1

Series [24] deals with STO. Put plainly: Inhibition of alpha-tubulin polymerization in human STO cells assessed as increase in ratio of soluble to polymerized tubulin fraction at antiproliferative IC50 after 24 hrs by western blot analysis. Type of series: cell-based.
The subject of series [25] is MP8. Put plainly: Inhibition of alpha-tubulin polymerization in human MP8 cells assessed as increase in ratio of soluble to polymerized tubulin fraction at antiproliferative IC50 after 24 hrs by western blot analysis. Type of series: cell-based.
Series [26] concerns STO. Put plainly: Cell cycle arrest in human STO cells assessed as reduction G1 phase at antiproliferative IC80 after 48 to 72 hrs by propidium iodide staining based flow cytometry. Type of series: functional. In a few lines: as §3
The test system of series [27] is MP8. Put plainly: Cell cycle arrest in human MP8 cells assessed as reduction G1 phase at antiproliferative IC50 after 48 to 72 hrs by propidium iodide staining based flow cytometry. Type of series: functional. In outline: as §3

The source made the active and inactive calls. The calls are words filed in the database; no cut-off is given here.

Turning to `COc1cc([C@H]2CN=C(c3ccc4c(ccn4C)c3)O2)cc(OC)c1OC`, the bioavailability in series [1], in series [4], in [6] and in series [8] was 6.5 to 18.6% throughout. Also, in series [2], the MTD turned out to be 100 mg/kg/day. The Time in series [3] worked out at 28 days. For the same molecule, the affinity in [5], expressed as Ki, was 650 nM. In [7], the Activity amounted to 206%.

In the case of `COc1cc(Cn2cc3c(c2)-c2oncc2CC3)cc(OC)c1`, the half-inhibitory concentration (IC50) – broadly, the point on the concentration scale where inhibition reaches its midpoint – in series [9] came out at 330 nM; in series [12] it was 70 nM; in series [16] it was 60 nM; in [17], 230 nM; in [19], 310 nM; in [20], 270 nM. The figures for the IC50 in [21] and in series [23] were 320 nM and 310 nM, respectively. Moreover, the inhibition in vivo at 5 mg/kg in series [10] amounted to 51%. In addition, the outcome in the series on STO [11], in the series with MP8 [22], in the series on STO [26] and in the series on MP8 [27] was Active. In addition, the IC50 at 72 h in series [13] and in [14] was > 100000 nM throughout. In addition, the Activity entry in the series on Mus musculus was “Non-Toxic”; in [15], 35 - 70%; in [18], 35 - 70%. Moreover, the inhibition entry in the series with STO [24] and in the series on MP8 [25] was “Active” each time.
